The target of experiment [1] is T1, Amine oxidase [flavin-containing] B (Bos taurus, UniProt P56560).
T1 sequence (P56560 whole entry): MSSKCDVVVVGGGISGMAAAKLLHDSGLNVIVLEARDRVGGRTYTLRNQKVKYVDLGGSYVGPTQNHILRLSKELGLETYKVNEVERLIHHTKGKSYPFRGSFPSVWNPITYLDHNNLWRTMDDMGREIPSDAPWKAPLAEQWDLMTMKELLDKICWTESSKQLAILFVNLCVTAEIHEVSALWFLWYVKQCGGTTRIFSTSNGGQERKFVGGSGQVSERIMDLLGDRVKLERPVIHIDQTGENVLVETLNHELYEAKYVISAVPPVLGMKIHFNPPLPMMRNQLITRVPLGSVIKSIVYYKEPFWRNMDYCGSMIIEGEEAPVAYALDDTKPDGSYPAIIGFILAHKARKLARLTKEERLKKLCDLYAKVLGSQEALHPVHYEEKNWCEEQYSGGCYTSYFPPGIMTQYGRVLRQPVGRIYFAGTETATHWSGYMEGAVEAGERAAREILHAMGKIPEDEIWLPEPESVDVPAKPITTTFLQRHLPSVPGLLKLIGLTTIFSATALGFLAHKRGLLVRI
Description: K inact/KI against Monoamine oxidase B. Summed up: (§1)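 MAO B (20 μL of 2.6 mg/mL) was added to the amine hydrochloride at various concentrations, in 100 mM Tris pH 9.0 with 4% v/v DMSO. The mixture was incubated at 25 °C. At intervals an aliquot was diluted 1:50 into 1.0 mM benzylamine in the same buffer, and activity was read as the change in absorbance at 250 nm. Activity is expressed relative to a no-inactivator DMSO control. K_I and k_inact were derived by the Kitz–Wilson method.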

Experiment [2] deals with T1, Amine oxidase [flavin-containing] B. Briefly: Inhibition constant was evaluated against mitochondrial Monoamine oxidase B. Summed up: as §1
For experiment [3] the target is unchanged. Description: Inactivation constant was determined against mitochondrial Monoamine oxidase B. Summed up: as §1

We go through three compounds from ChEMBL document CHEMBL1129988, “4-substituted cubylcarbinylamines: a new class of mechanism-based monoamine oxidase B inactivators” (J Med Chem, 1997).

SMILES strings stand for the structures.

The kinact/KI is the second-order rate constant of inactivation. Broadly, the Ki is the equilibrium dissociation constant of an inhibitor or competing ligand from its target. Lower therefore signals tighter binding. As usually defined, the kinact is the maximal first-order rate at which the target is inactivated.

With `NCC12C3C4C5C3C1C5C42` (centres undefined), in experiment [1], the kinact/KI was 3.17 M⁻¹ s⁻¹. This compound also returned a Ki in experiment [2] of 170 µM. The kinact in experiment [3] was 0.00055 s⁻¹.
For `NCC12C3C4C1C1C2C3C41C1CC1` (centres undefined), in that order: 18.3 M⁻¹ s⁻¹, 260 µM and 0.00467 s⁻¹.
Take `NCC12C3C4C1C1C2C3C41c1ccccc1` (centres undefined): the kinact/KI in experiment [1] is 105 M⁻¹ s⁻¹. The same compound came in with a Ki in experiment [2] of 120 µM. In addition, the kinact in experiment [3] is 0.0125 s⁻¹.
